# Screening results from PubChem BioAssay.
# RGS4 block: inhibitors of human RGS4; HEK293 M3R/RGS4 inducible, Fluo-4 calcium flux; active compounds read high; triggered by carbachol at its EC20; B-score at 10 µM; 0.45% of 310,000 active;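 active means B-score, a plate-corrected calcium signal, over three deviations above library mean, with baseline fluorescence within five deviations of library mean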;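 further: RGS4 expression induced by doxycycline in cells with stable M3 receptor; B-score is computed from the integrated fluorescence ratio over baseline after carbachol; higher B-score means a larger calcium signal and so more RGS4 inhibition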
# Target sequence (P49798 whole entry, looked up): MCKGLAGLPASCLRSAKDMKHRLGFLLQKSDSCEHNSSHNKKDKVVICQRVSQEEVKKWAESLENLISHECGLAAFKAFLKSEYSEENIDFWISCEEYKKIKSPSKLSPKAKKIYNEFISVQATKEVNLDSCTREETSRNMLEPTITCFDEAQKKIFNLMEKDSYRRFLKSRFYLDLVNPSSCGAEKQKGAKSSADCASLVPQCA
# RGS4 act: RGS4 potentiation or activation | B-score at 10 µM | AID 463111 | 0.92% of 310,000 active | HEK293 M3R/inducible RGS4, carbachol calcium flux Fluo4; active compounds read low;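 active means B-score of the integrated calcium signal more than 4 SD below the library mean, with starting fluorescence not abnormally high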;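 further: negative B-score means reduced calcium response which marks RGS4 activation or potentiation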
#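 test system = HEK293 cells with stable M3R and inducible RGS4 | schedule = recording 10 s baseline at 1 Hz, 100 s post-agonist | technique = Fluo4-AM (2 µM) calcium-flux fluorescence, kinetic read | measure = Agonist-evoked peak-minus-minimum fluorescence over baseline, integrated ratio, B score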
# MrgX1 antag: antagonists of human MrgX1 receptor; MRGX1-HEK293 calcium flux, Fluo-4, BAM8-22 antagonism; active compounds read low; B-score at 10 µM; 1.3% of 310,000 active;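 active means calcium-response B-score plate-corrected more than 3 library SD below zero, starting fluorescence within 5 deviations, no agonist response on first addition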;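 further: peak minus trough fluorescence over baseline after final BAM8-22 challenge near maximal dose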
# Target sequence (Q96LB2 whole entry, looked up): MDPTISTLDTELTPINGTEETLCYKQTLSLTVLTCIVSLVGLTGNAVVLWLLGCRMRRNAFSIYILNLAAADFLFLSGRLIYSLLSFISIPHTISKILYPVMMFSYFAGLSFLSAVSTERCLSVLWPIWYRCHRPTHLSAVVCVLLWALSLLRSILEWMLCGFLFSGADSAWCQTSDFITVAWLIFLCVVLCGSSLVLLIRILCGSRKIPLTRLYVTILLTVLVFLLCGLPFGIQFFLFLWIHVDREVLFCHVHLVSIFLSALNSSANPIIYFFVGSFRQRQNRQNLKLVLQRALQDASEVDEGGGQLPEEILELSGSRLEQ
# MrgX1 agonist: activates human MrgX1 receptor signaling. Q96LB2. 0.44% of 310,000 active. MrgX1-HEK293 cells, Fluo-4 calcium fluorescence, agonist mode; active compounds read high. B-score at 10 µM;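 active means calcium response B-score plate-corrected fluorescence ratio at least 3 library SD, with starting fluorescence B-score inside 5 SD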
#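 Material: MrgX1-expressing HEK293 cells / Dosing: compound as first of three additions / Incubation: overnight seeding, then 1 h dark dye loading / Signal: Fluo-4 NW calcium fluorescence / Evaluation: B-scored fluorescence response ratio / Benchmarks: positive and negative control wells on each plate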
# MrgX1 allo act: allosterically activates human MrgX1 receptor signaling | MrgX1-HEK293, Fluo-4 calcium flux, FDSS; active compounds read high | B-score at 10 µM | AID 588675 | 0.63% of 310,000 active;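 active means plate-corrected calcium response at least 3 library SD above typical, normal starting fluorescence, not activating the receptor alone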;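 further: compound read alongside a low EC10 to EC30 dose of BAM8-22 agonist; peak minus trough fluorescence over baseline measured at the second addition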
# RGS4 inh valid: validation of RGS4 inhibitors; calcium response, % at 10 µM; 65% of 1,700 active; shares compounds with RGS4 block; HEK293 M3R/RGS4, carbachol calcium Fluo-4 fluorescence; carbachol added at its EC20; 0 = buffer wells, 100 = carbachol control; AID 492999;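 active means duplicate-averaged calcium response above the buffer-only control mean plus 5 SD of those controls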;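 further: integrated fluorescence ratio F max minus min over baseline F0; higher response in RGS4-induced cells means RGS4 inhibition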
# RGS4 uninduced: counter-screen for RGS4 inhibitors: effect in non-induced cells | shares compounds with RGS4 block | activity (percent), % at 10 µM | 20% of 1,900 active | HEK293 M3R non-induced, carbachol calcium Fluo-4; submaximal (EC20) carbachol stimulus; buffer wells 0%, carbachol control wells 100%; call rule not given here;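 further: RGS4 induction absent so cells express M3R without RGS4; higher means more calcium signal and flags a non-specific hit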
# RGS4 inh ctr2: second RGS4 inhibitor counter-screen in uninduced cells lacking carbachol; 22% of 1,900 active; calcium response (agonist-mode artifact), % at 10 µM; HEK293 M3R/RGS4 non-induced, Fluo-4 calcium, no carbachol; normalised: buffer wells 0%, carbachol wells 100%; shares compounds with RGS4 block; AID 493001;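 active means duplicate-averaged calcium rise in uninduced cells above buffer wells' mean plus 5 SD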
# Numbers without * were called inactive; i = inactive; · = not tested or not shown. The list is not random: actives were taken first. Their share in the collection is about 3.5%.
SMILES,RGS4 block,RGS4 act,MrgX1 antag,MrgX1 agonist,MrgX1 allo act,RGS4 inh valid,RGS4 uninduced,RGS4 inh ctr2
Cc1nc(C)c2c(=O)cc(-c3ccccc3)[nH]c2n1,i,i,i,i,i,·,·,·
Cc1ccc(NC(=O)COc2cccnc2[N+](=O)[O-])cc1S(=O)(=O)N1CCCCC1,i,i,i,i,i,·,·,·
Cc1ccc(CN2CCN(/N=C/c3ccc(N(C)C)cc3)CC2)cc1,8.8*,i,i,i,i,i,i,i
COc1cc(/C=C2\C(=O)ON=C2c2ccccc2)cc(Cl)c1O,13*,-7.9*,i,90*,i,40%*,i,253%*
O=C(Nc1nc(-c2ccc(Cl)s2)cs1)c1ccco1,6.5*,i,i,i,i,14%*,i,i
CCOC(=O)N1CCC(NC(=O)c2cc(COc3ccc(F)cc3Cl)on2)CC1,i,i,i,i,i,·,·,·
CCCCCN(C(=O)CCC(=O)OC(C)C(=O)NC1CCCCC1)c1c(N)n(CCCC)c(=O)[nH]c1=O (stereo not drawn),i,i,i,i,i,·,·,·
CC1(C)Cc2ccccc2C(/C(=N\Nc2cccc(Cl)c2)C(N)=O)=N1,6.6*,i,i,i,i,16%*,i,i
COc1ccc(C(=O)c2sc(Nc3ccccc3F)nc2N)cc1,i,i,i,i,i,·,i,i
CC(=O)c1ccc(-n2c(=O)[nH]c(=O)c3c(N)c(C(=O)c4ccc(Cl)cc4)sc32)cc1,i,i,i,i,i,·,i,i
CCn1nc(C)c(CN2CCCC(C(=O)c3cccc(OC(C)C)c3)C2)c1C (stereo not drawn),i,i,i,i,i,·,·,·
O=C(N/N=C/c1ccc(O)cc1)NC12CC3CC(CC(C3)C1)C2,5.2*,i,i,i,i,20%*,58%*,11%*
Cc1ccc(-c2cc(-c3ccccc3)c(C#N)c(N)n2)o1,7.7*,i,i,i,i,5.5%*,i,i
Cc1ccccc1OCc1nnc(SCC(=O)Nc2ccc3c(c2)oc2ccccc23)n1C,5.1*,i,i,i,i,14%*,i,i
O=C(CSc1nnc(COc2ccc(Cl)cc2Cl)o1)Nc1ccccn1,i,i,i,i,i,·,·,·
O=C1/C(=C\c2ccncc2)CCc2ccccc21,i,i,i,i,i,·,·,·
CCOC(=O)Cn1c(=O)oc2cc(S(=O)(=O)Nc3cccc(C)c3)ccc21,i,i,i,i,i,·,·,·
CCCc1nnc(NC(=O)CSc2nnc(-c3ccco3)n2C)s1,i,i,i,i,i,·,·,·
CCCCC(NC(=O)COc1cc2c(c3oc(=O)cc(C)c13)CCC(C)(C)O2)C(=O)O (stereo not drawn),5.7*,i,i,i,i,i,i,i
COc1ccccc1CC(NC(C)=O)C(=O)NC1CCN(S(=O)(=O)c2ccccc2)CC1 (stereo not drawn),5.7*,i,·,·,·,i,i,i
Cc1ccccc1CC1(CO)CCCN(Cc2cn[nH]c2-c2ccccc2)C1 (stereo not drawn),i,i,i,i,i,·,·,·
COc1ccc(/C=N/NS(=O)(=O)c2ccc(F)cc2)cc1COc1cc(F)ccc1[N+](=O)[O-],i,i,i,i,i,·,·,·
COc1ccc(C(=O)N[C@H](C(=O)OCc2nc3ccsc3c(=O)[nH]2)C(C)C)cc1,i,i,i,i,i,·,·,·
COc1cccc(C(C[N+](=O)[O-])c2c(C)[nH]n(-c3ccccc3)c2=O)c1 (stereo not drawn),15*,i,i,50*,i,6.0%*,i,10%*
CCOc1ccc(C(=O)NC2CC(C)(C)NC(C)(C)C2)cc1,i,i,i,i,i,·,·,·
SMILES,RGS4 block,RGS4 act,MrgX1 antag,MrgX1 agonist,MrgX1 allo act,RGS4 inh valid,RGS4 uninduced,RGS4 inh ctr2
CC1Cc2ccccc2N1Cc1cc(=O)n2ccsc2n1 (stereo not drawn),·,·,i,i,i,·,·,·
Cc1ccc(/C=C/C(=O)NCc2ccc3c(c2)OCO3)o1,5.6*,i,i,i,i,10%*,i,i
Cc1cccnc1NC(=O)C1c2ccccc2Oc2ccccc21,8.2*,i,i,i,i,10%*,i,i
O=C(c1ccccc1-c1ccccc1)N1CCCC1,i,i,i,i,i,·,·,·
CNC(=O)c1[nH]cnc1C(=O)Nc1ccccn1,i,i,i,i,i,i,i,i
Cn1c2ccccc2c2c(C(=O)NCc3ccco3)cn(C3CCCCC3)c(=O)c21,i,i,i,i,i,i,i,i
Nc1nc(CN2CCN(Cc3ccc4c(c3)OCO4)CC2)nc(Nc2ccccc2)n1,i,i,i,i,i,·,·,·
O=C(Nc1ccc2nc3n(c(=O)c2c1)CCCCC3)c1cc([N+](=O)[O-])ccc1F,i,i,i,i,i,·,·,·
CCOC(=O)c1c(C)nc2cc(C)cc(C)n12,i,i,i,i,i,·,·,·
COc1ccc(C2=NN(c3ccc(C(=O)O)cc3)C(c3ccc(OC)c(OC)c3)C2)cc1 (stereo not drawn),9.3*,i,i,i,i,18%*,38%*,i
CCOC(=O)N1CCN(Cc2cc(=O)oc3ccc(Cl)cc23)CC1,i,i,i,i,i,·,·,·
CN(C)c1ccc(/C=C(\NC(=O)c2ccccc2)C(=O)NCc2cccnc2)cc1,i,i,i,i,i,i,i,i
Cn1nc([N+](=O)[O-])c(C(C#N)c2ccccn2)c(Cl)c1=O (stereo not drawn),i,i,i,i,i,·,·,·
CCOC(=O)C1=C(C)Nc2nc(=S)[nH]n2C1c1ccc(Cl)cc1 (stereo not drawn),9.2*,i,·,·,·,14%*,35%*,18%*
